Rad51 HR inh: blocks human Rad51 in homologous recombination; hRad51 DNA strand exchange, fluorescence dequenching; inhibition, % at 10 µM; 200,000 tested, 0.085% active; AID 1385;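 active = inhibition above 40% at the single screening dose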
Target sequence (Q06609 whole entry, looked up): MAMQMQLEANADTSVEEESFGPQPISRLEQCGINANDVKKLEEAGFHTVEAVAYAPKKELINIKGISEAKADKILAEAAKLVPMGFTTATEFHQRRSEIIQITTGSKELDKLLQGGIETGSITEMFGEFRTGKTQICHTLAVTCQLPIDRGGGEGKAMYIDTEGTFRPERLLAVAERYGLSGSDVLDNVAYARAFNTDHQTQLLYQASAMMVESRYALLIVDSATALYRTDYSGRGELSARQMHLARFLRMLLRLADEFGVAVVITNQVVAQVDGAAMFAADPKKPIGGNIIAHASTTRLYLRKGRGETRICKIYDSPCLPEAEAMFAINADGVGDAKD
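System: human Rad51 nucleoprotein filaments preassembled on unlabelled ssDNA. Reagent: labelled 47-mer dsDNA for strand exchange. Schedule: 30-min compound preincubation and 15-min exchange, both room temperature. Measured by: FRET fluorescence dequenching, excitation 485 nm, emission 520 nm. Read-out: Fluorescence-based percent inhibition, control- and blank-normalised. Benchmarks: plate controls and plate blanks.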
MDM2 E3 inh: blocks human Mdm2 ubiquitin ligase activity | cell-based MDM2 ubiquitination luciferase reporter, 2 h; 0 = plate control, 100 = twice control, blank-subtracted | signal enhancement, % at 5 µM | AID 1230 | 210,000 tested, 0.11% active | Q00987;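 active = signal enhancement of 30% or more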;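 note: luminescence tracks abundance of the self-degrading MDM2-luciferase fusion protein; higher signal means inhibition of MDM2 E3 ligase activity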
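test system = mammalian cells stably expressing self-ubiquitinating, self-degrading MDM2 E3–luciferase fusion | quantity = 2000 cells/well | incubation = cell settling 4 h, compound treatment 2 h, both 37 °C | signal = luminescence with SteadyLite reagent, 15 min at room temperature | evaluation = % enhancement relative to plate controls after blank subtraction | benchmarks = plate controls and plate blanks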
zVAD death inh: L929 zVAD cell death inhibition; AID 1377; 220,000 tested, 0.38% active; L929 zVAD necroptosis rescue, ATP luminescence, 24 h; with zVAD 60 µM; viability rescue, % at 10 µM;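 active = activation, scaled between plate controls, above about 75%, limit read from the data; inactive = activation under that limit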
Pf gametocyte: inhibitors of late stage P. falciparum gametocyte viability. P. falciparum stage V gametocytes, ATP luminescence, 24 h. inhibition, % at 10.9 µM. 150,000 tested, 0.065% active. AID 743093;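 active = inhibition above the mean plus 3 SD of compounds within the control limits, set per campaign, cut at about 38% in these data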
TNF necrop inh: TNF-alpha cell death inhibition in Jurkat FADD-/- cells | Jurkat FADD-/- TNF necroptosis rescue, ATP luminescence, 24 h; 0 = TNF only, 100 = no-TNF cells | activation (protection from cell death), % at 10 µM | 220,000 tested, 0.068% active | AID 463075;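 active = activation, meaning protection from cell death, of at least 50% relative to plate controls; inactive = activation below 50%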;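 note: necroptosis triggered by 40 ng/mL TNF-alpha added together with compound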
zVAD necrop conf: confirmed blocker of zVAD induced death in L929 cells; shares compounds with zVAD death inh; L929 zVAD-induced necroptosis rescue, ATP luminescence, 24 h; activation (protection from necroptosis), % at 10 µM; 760 tested, 16% active; AID 463117;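 active = mean protection from necroptosis of at least 50% over duplicate tests; inactive = mean protection below 50%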
Each line names hits and unclear results; the compound was inactive in the other large screens (follow-up assays come after a bar, where shown). Compounds with a hit are over-represented: about 0.58% of the library has one in this group of screens.

Fc1ccc(NC(=S)N2CCN(c3ccccn3)CC2)cc1Cl	none (no result: Rad51 HR inh, MDM2 E3 inh, zVAD death inh, TNF necrop inh)
O=C(Nc1nccs1)c1ccc(S(=O)(=O)c2ccccc2)cc1	none
O=c1c(O)c(-c2ccc3c(c2)OCO3)oc2ccccc12	zVAD death inh 77 | zVAD necrop conf inactive
COC(=O)/N=C/c1c(NCc2ccccc2)nc2c(C)cccn2c1=O	none
O=S(=O)(c1ccc(-c2ccccn2)s1)N1CCC2(CC1)OCCO2	none
CCOC(=O)Cn1c(=O)c2c(nc(N3CCCCC3)n2Cc2ccccc2)n(C)c1=O	Rad51 HR inh 44
C(=N\Nc1nc2ccccc2[nH]1)/c1c[nH]c2ccccc12	zVAD death inh 80.5 (no result: Rad51 HR inh, Pf gametocyte) | zVAD necrop conf inactive
Cc1ccc(NC(=O)CC2NCCNC2=O)cc1Cl (stereo not given)	none
Cc1oc(-c2cccc3ccccc23)nc1CN1CCC[C@H]1CO	none
CC(C)N(Cc1cc2ccccc2[nH]c1=O)C(=O)c1ccco1	none
C=C1C(=O)[C@@]23[C@H](O)C[C@@H]4C(C)(C)CC[C@H](O)[C@@]4(C)[C@@H]2CC[C@@H]1[C@H]3O	zVAD death inh 121 (no result: MDM2 E3 inh, Pf gametocyte) | zVAD necrop conf 78
O=S(=O)(Cc1ccccc1)N=Nc1c(O)[nH]c2ccc(Br)cc12	none (no result: Pf gametocyte)
O=C(Cn1nnc(-c2ccncc2)n1)Nc1ccc2c(c1)CCC2	zVAD death inh 80.7 (no result: Pf gametocyte) | zVAD necrop conf inactive
CC(=O)Nc1ccc(Nc2ncc([N+](=O)[O-])c(Nc3ccc(NC(C)=O)cc3)n2)cc1	zVAD death inh 90.3 (no result: Rad51 HR inh, Pf gametocyte) | zVAD necrop conf inactive
C(=N\Nc1nc2ccccc2[nH]1)/c1ccccc1	zVAD death inh 84.5 | zVAD necrop conf inactive
C=CCN(CC=C)CCOc1ccc(C)cc1[N+](=O)[O-]	none
COCCNC(=O)/C(C#N)=C/c1cccc(/C=C(\C#N)C(=O)NCCOC)c1	MDM2 E3 inh 69.8
CCOC(=O)c1cccc2c(=O)c(C(=O)c3ccc(Cl)cc3)c(C(=O)OC)[nH]c12	none (no result: Rad51 HR inh)
COc1ccc(-c2onc3ccc(Cl)cc23)cc1OC	zVAD death inh 75.0 (no result: Rad51 HR inh, MDM2 E3 inh, Pf gametocyte)
COC(=O)c1ccn(Cc2ccccc2Cl)n1	zVAD death inh 90, TNF necrop inh 100 (no result: Rad51 HR inh) | zVAD necrop conf 81
CCOC(=O)C1C(=O)NC(SCC(=O)Nc2nccs2)=C(C#N)C1c1ccccc1OCC (stereo not given)	zVAD death inh 88 (no result: Pf gametocyte) | zVAD necrop conf 67
CCn1c(N2CCN(C(c3ccccc3)c3ccccc3)CC2)nc2c1c(=O)[nH]c(=O)n2C	none (no result: Rad51 HR inh, MDM2 E3 inh, zVAD death inh, TNF necrop inh)
O=C(c1ccc2c(=O)n3c(nc2c1)CCCCC3)N1CCc2ccccc21	none
CC(=O)Nc1ccc(C(=O)CSc2ncn(-c3ccccc3)n2)cc1	zVAD death inh 79.5 (no result: Pf gametocyte) | zVAD necrop conf inactive
COc1ccc2nc(NC(=O)CN3CCN(C)CC3)sc2c1	zVAD death inh 92.0 (no result: Pf gametocyte) | zVAD necrop conf inactive
O=C(Nc1nccs1)c1ccc(-c2ccc(F)cc2)o1	zVAD death inh 83 (no result: Pf gametocyte) | zVAD necrop conf inactive
CC(O)CNc1cnccn1 (stereo not given)	none
O=C(Nc1cccc(Cl)c1)N1N=CCC1c1ccccc1 (stereo not given)	zVAD death inh 88.8, TNF necrop inh 92.2 | zVAD necrop conf 84.9
N#CC(C#N)=C1C=CC=CN1/C(=C\c1ccco1)C(=O)c1ccc(-c2ccccc2)cc1	zVAD death inh 99 | zVAD necrop conf inactive
Cc1ccccc1/C=N/Nc1nc2ccccc2[nH]1	none (no result: Pf gametocyte)
COc1ccc(CNC(=S)Nc2ccccc2)cc1	none (no result: Rad51 HR inh, MDM2 E3 inh, zVAD death inh, TNF necrop inh)
O=C(Nc1ncc(Cc2ccccc2)s1)C1COc2ccccc2O1 (stereo not given)	TNF necrop inh 55.1
COc1ccc(NC(=O)c2ccc(S(=O)(=O)C(F)F)cc2)c(OC)c1	zVAD death inh 77 | zVAD necrop conf inactive
Fc1ccc(NC(=S)N2N=CCC2c2ccccc2)cc1 (stereo not given)	zVAD death inh 82.1, TNF necrop inh 93.7 | zVAD necrop conf inactive
COc1ccc(C(=O)NCCSC2CCCCC2)cc1	MDM2 E3 inh 40.5 (no result: Rad51 HR inh, Pf gametocyte)
Cn1nnnc1SCc1ccc(C(=O)Nc2nccs2)cc1	zVAD death inh 92 | zVAD necrop conf 88
CCN1/C(=C/C(C)=C/c2sc3ccccc3[n+]2CC)Sc2ccccc21	Rad51 HR inh 81.4
Cc1cccc(N2CCN(C(=O)c3cn4ccccc4n3)CC2C)c1 (stereo not given)	none (no result: Pf gametocyte)
COc1cc(NC(=O)Cn2nnc(-c3ccncc3)n2)cc(OC)c1	zVAD death inh 77.5 | zVAD necrop conf inactive
CCc1ccc(Nc2n[n+](-c3ccccc3)c(-c3cccc(C)c3)s2)cc1	none (no result: Rad51 HR inh, MDM2 E3 inh, zVAD death inh, TNF necrop inh)
N#Cc1ccccc1Sc1ccccc1C(=O)N1CCOCC1	none (no result: Pf gametocyte)
CC(C)(C)N=C1C([N+](=O)[O-])=CC=C2C1=NC1(CCCCC1)N2O	none (no result: Rad51 HR inh)
O=C(Nc1nsc(-c2ccccc2)n1)c1cccs1	zVAD death inh 75 | zVAD necrop conf inactive
CCN(CC)CCNC(=O)c1ccc2c(c1)ncn2C1CCCCC1	zVAD death inh 93.2 (no result: Pf gametocyte)
COc1ccc(CC(=O)Nc2ccc(-c3cn4cccc(C)c4n3)cc2)cc1OC	none (no result: Pf gametocyte)
COc1cc(/C=N/Nc2ncnc3sc4c(c23)CCC4)ccc1O	zVAD death inh 82.0 (no result: Rad51 HR inh, MDM2 E3 inh) | zVAD necrop conf inactive
COc1ccc(CC(=O)Nc2ccc(-c3cn4ccc(C)cc4n3)cc2)cc1	zVAD death inh 81.3 (no result: Pf gametocyte) | zVAD necrop conf inactive
Cc1nn(CCC#N)c(N)c1C1(O)C(=O)Nc2c(Cl)cc(Cl)cc21 (stereo not given)	none (no result: Rad51 HR inh)
COc1ccccc1N1CCN(C(c2cccs2)C(C)NC(=O)c2ccncc2)CC1 (stereo not given)	none
Cc1cc([N+](=O)[O-])nn1Cc1ccccc1F	zVAD death inh 90.6, TNF necrop inh 94.6
O=C1Nc2cccnc2Sc2ccccc21	none (no result: Pf gametocyte)
Cc1ccc(C23CC4CC(CC(C(=O)NC(C(=O)O)C(C)C)(C4)C2)C3)cc1 (stereo not given)	none (no result: Rad51 HR inh, MDM2 E3 inh, zVAD death inh, TNF necrop inh)
Cc1ccc(C(=O)Nc2nccc(-c3cccs3)n2)cc1	none
COCCNC(=O)/C(C#N)=C/c1ccc(O)cc1	none (no result: MDM2 E3 inh)
O=S(=O)(c1ccc(-c2csc(-c3cccnc3)n2)cc1)N1CCOCC1	zVAD death inh 84.5 | zVAD necrop conf inactive
CC1CN(S(=O)(=O)c2ccc(C(=O)Nc3ccc(S(=O)(=O)Nc4nccs4)cc3)cc2)CC(C)O1 (stereo not given)	none (no result: Rad51 HR inh)
CCn1c(CSCc2ccc(Cl)cc2)nnc1SCC(=O)Nc1cccc(C(=O)O)c1	none (no result: Rad51 HR inh)
O=C(Nc1nnc(Cc2ccccc2)s1)Nc1ccccc1F	none (no result: Rad51 HR inh, MDM2 E3 inh, zVAD death inh, TNF necrop inh)
Cc1ccc(/C=N/Nc2nc3ccccc3[nH]2)s1	zVAD death inh 76.0 | zVAD necrop conf inactive
O=C(Nc1cccc2ccccc12)c1ccccc1NS(=O)(=O)c1cccc2cccnc12	none
CCOc1ccccc1NC(=O)Nc1ccccn1	zVAD death inh 79.1 | zVAD necrop conf inactive
COC(=O)/C(=C\Nc1cccc(Cl)c1C)c1ncc(C(F)(F)F)cc1Cl	Rad51 HR inh 79
Cc1ccc(C(=O)Nc2cccc(C(F)(F)F)c2)cc1Nc1ccccn1	zVAD death inh 79.2 | zVAD necrop conf 65.1
O=C(NC1CCNCC1)C1CC1	none
CC[C@]12C(=O)N(C)C[C@H]([C@@H]3C(=O)N(C)C(=O)[C@@H]31)N2C(=O)c1ccc(F)cc1	none (no result: Rad51 HR inh, MDM2 E3 inh, zVAD death inh, TNF necrop inh)
Cc1ccc(CSCC(=O)NCc2ccc(F)cc2)cc1	none

Screening results as filed in PubChem.
